Source: PubChem (Broad Institute)
Shown are actives, neighbours in structure and some others; about 3.1% of the full set was active somewhere.
miR-122 sensor: inhibitors of miR-122 in Huh7 cells; AID 602342; activation (reporter increase), % at 12.5 µM; 340,000 tested, 0.3% active; Huh7 miR-122 Renilla luciferase sensor, 48 h; neutral wells = 0, positive control = 100;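 active = mean replicate activation score at least 90 and every replicate individually at or above 90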;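 also: higher luciferase means less miR-122 activity so hits act as miR-122 inhibitors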
Cneo AK release: Cryptococcus neoformans lysis via adenylate kinase release | 360,000 tested, 0.2% active | lysis activity, % at 15 µM | C. neoformans lysis, adenylate kinase release luminescence, 4 h; normalised: neutral wells 0, clomiphene wells 100;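 active = mean lysis activity across replicates of at least 80%, whatever share of replicates individually reach that level; inactive = mean lysis activity below 80%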
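Test system: log-phase Cryptococcus neoformans yeast cells. Input: 5 × 10^6 yeast cells/mL. Medium: fresh YPD growth medium. Doses: single dose. Incubation: static 4 h at 37 °C with compound, 1 h detection. Measured by: luminescent adenylate kinase detection reagent. Read-out: signal increase indicating cell lysis. Benchmarks: Clomiphene.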
Ecoli rRNA inh: inhibitors of bacterial rRNA selective over humanized ribosomes | E. coli WT GFP vs humanized-ribosome RFP mutants, fluorescence, 24 h; stronger effect = lower value; DMSO median 0, no signal -100 | GFP signal change (wild-type ribosome), % (concentration not given with the values) | 350,000 tested, 1.6% active | AID 720706;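 active = significant combined selectivity score with lowered wild-type GFP, culture density cut under 30%, mutant RFP and density less affected; inactive = any of these conditions unmet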
F508del corr: CFTR F508del correction in bronchial cells. CFBE cells, YFP halide quenching; stimulated with forskolin plus potentiator P3; % fluorescence drop versus neutral controls. activity (quench increase), % at 7.58 µM. 350,000 tested, 0.36% active;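 active = mean added fluorescence quench of at least 8% versus neutral control, with both replicates also reaching 8%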;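 also: cells transiently co-express mutant CFTR-F508del with the halide-sensitive YFP; corrector assay measuring rescue of mutant channel to the surface after 24 h compound exposure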
INS-1E GSIS act: primary screen for activators of insulin secretion dependent on glucose, INS-1E cells, GLuc reporter luminescence; 370,000 tested, 0.61% active; AID 743287; activation, % at 16.6 µM; INS-1E GLuc reporter insulin secretion, 2-3 h;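 active = lowest replicate activation of at least 40%, so every replicate reaches that level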;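 also: 0% = median of neutral control wells and 100% = median of IBMX positive control wells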
Env fusion inh: HIV envelope-mediated fusion inhibition; HeLa-JRFL Env/CEM21 cell fusion, luciferase; inhibition, % at 12.3 µM; 360,000 tested, 1.1% active;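 active = mean replicate inhibition score of at least 50 and every replicate individually at or above 50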;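 also: 0% = plate neutral controls and 100% = maraviroc near 300 nM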
Active calls of the source: *; [ ] = dose if it differs, or a comment.

`Cc1cccc(C)c1NC(=O)COn1nnc2ccc(C(F)(F)F)cc21` gave Ecoli rRNA inh 1, F508del corr 4, INS-1E GSIS act 3 and Env fusion inh 8.
Screening CNC(=O)C[C@@H]1CC[C@H]2[C@@H](COc3ccc(NC(=O)Cc4cccs4)cc3C(=O)N2C)O1 returned miR-122 sensor 33[16.7 µM], Cneo AK release -1, Ecoli rRNA inh 2, F508del corr 0, INS-1E GSIS act 8 and Env fusion inh -8[16.7 µM].
For C[C@@H]1CN([C@@H](C)CO)C(=O)c2cc(NC(=O)Nc3cccc4ccccc34)ccc2O[C@H]1CN(C)Cc1ccncc1 the results were miR-122 sensor 0[16.7 µM], Cneo AK release 69, Ecoli rRNA inh -5, F508del corr 1, INS-1E GSIS act 1 and Env fusion inh 1[16.7 µM].
`Cc1cc2nc(/C=C/c3cccnc3)[nH]c2cc1C` gave miR-122 sensor 15, Cneo AK release -9, Ecoli rRNA inh -28*, F508del corr 2, INS-1E GSIS act 17 and Env fusion inh inactive.
`CC(C)NC(=O)N(C)C[C@@H]1Oc2ccc(NC(=O)CCC(F)(F)F)cc2CC(=O)N([C@H](C)CO)C[C@H]1C` gave miR-122 sensor -5[16.7 µM], Cneo AK release -3, Ecoli rRNA inh 8, F508del corr 2 and INS-1E GSIS act 1.
Screening Cc1cccc(N2C(=O)CN(Cc3ccccc3)C2=S)c1 returned miR-122 sensor -2, Cneo AK release -6, Ecoli rRNA inh -14*, F508del corr 4, INS-1E GSIS act -3 and Env fusion inh 7.
For CC(=O)c1c(C)nc2ccc(C)cc2c1-c1ccccc1 the results were miR-122 sensor -7, Cneo AK release -2, Ecoli rRNA inh -36*, F508del corr -2, INS-1E GSIS act 19 and Env fusion inh -1.
For O=S(=O)(Nc1cccc(-n2cnnn2)c1)c1cc(Br)ccc1Br the results were miR-122 sensor 108*, Cneo AK release 2, Ecoli rRNA inh -44, F508del corr -2, INS-1E GSIS act -15 and Env fusion inh 4.
CN(CCCC(=O)Nc1ccccc1F)S(=O)(=O)c1ccc(F)cc1 was read as miR-122 sensor -2, Cneo AK release 0, Ecoli rRNA inh -4, F508del corr -3, INS-1E GSIS act -3 and Env fusion inh 15.
`Cn1c(=O)c(N)c2c3c(c(Br)ccc31)C(=O)c1ccccc1-2` gave miR-122 sensor -4, Cneo AK release 0, Ecoli rRNA inh 69, F508del corr 11*, INS-1E GSIS act 9 and Env fusion inh -259.
`COC(=O)C1=C(C)N(Cc2ccccc2C(F)(F)F)C(=NCc2ccc(OC)cc2)NC1c1ccc(Cl)cc1` (centres undefined) gave Ecoli rRNA inh -36, F508del corr 1, INS-1E GSIS act 87* and Env fusion inh -83.
`COc1ccccc1CN1[C@@H]2CN(C(=O)C3CCCCC3)c3ccccc3[C@@H]2[C@@H]1CO` gave miR-122 sensor 21[16.7 µM], Cneo AK release 2, Ecoli rRNA inh -31, F508del corr 4 and INS-1E GSIS act 1.
`O=C(c1cc([N+](=O)[O-])ccc1N1CCOCC1)N1CCN(c2ccccc2)CC1` gave miR-122 sensor inconclusive, Cneo AK release 0, Ecoli rRNA inh 4, F508del corr -2, INS-1E GSIS act -12 and Env fusion inh -106.
`COc1ccc(N2CCN(C(=O)C3CCCN(c4ncnc5c4nc4n5CCCCC4)C3)CC2)cc1` (centres undefined) gave miR-122 sensor -7, Cneo AK release -3, Ecoli rRNA inh -26*, F508del corr 0, INS-1E GSIS act 13 and Env fusion inh 24.
`CN1CCN(c2ccc(NC(=O)c3ccc([N+](=O)[O-])o3)cc2Cl)CC1` gave Cneo AK release -5, Ecoli rRNA inh -36, F508del corr 0, INS-1E GSIS act -9 and Env fusion inh inactive.
For C[C@@H]1CN([C@@H](C)CO)C(=O)Cc2cc(NS(=O)(=O)c3ccc(Cl)cc3)ccc2O[C@H]1CN(C)C(=O)Nc1ccc2c(c1)OCO2 the results were miR-122 sensor 4[16.7 µM], Ecoli rRNA inh -1, F508del corr -2, INS-1E GSIS act 5 and Env fusion inh -34[16.7 µM].
O=c1[nH]c(=O)n([C@H]2C[C@H](O)[C@@H](CO)O2)cc1F was read as miR-122 sensor -9, Cneo AK release -1, Ecoli rRNA inh -14, F508del corr 2, INS-1E GSIS act 26 and Env fusion inh 70*.
`COc1ccccc1NC(=O)N[C@@H]1CC[C@@H](CCNS(=O)(=O)c2ccccc2)O[C@H]1CO` gave miR-122 sensor -5[16.7 µM], Cneo AK release -1, Ecoli rRNA inh -2, F508del corr -3, INS-1E GSIS act 7 and Env fusion inh -9[16.7 µM].
For O=S1(=O)CCC(N=Cc2cc(Br)ccc2O)C1 (centres undefined) the results were miR-122 sensor -5 and Cneo AK release 85*.
